Measured values: article PMC4816258 (Clinical and Translational Gastroenterology, 2015)
“Also recorded” adds a separate entry of the source. Where no end group is shown, it is not given here.

B1: QRH*-Cy5.5 (peptide)
peptide: QRHKPREGGGSK(Cy5.5)-NH2

Assays:
SW620 cells = test: confocal fluorescence microscopy of peptide binding, SW620; assay type: cell-based, human; conditions: 5 μM peptide, 3 min at RT; SW620 low EGFR expression
Summary of the method: (§1)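 HT29 cells kept in McCoy's medium; SW480 and SW620 cells in DMEM. All with 10% FBS and 1% penicillin–streptomycin at 37 °C, 5% CO2. ~10^3 cells grown on coverslips to ~80% confluence, washed in PBS and incubated with 5 μM Cy5.5-labeled test or control peptide for 3 min at RT. Cells washed, fixed in 4% PFA for 5 min and mounted with DAPI; confocal imaging with 63× oil objective. Intensities quantified from five cells in two independent images.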

[1] = tested on: EGFR in HT29 cells (siCL vs siEGFR); test: siRNA knockdown of EGFR, confocal microscopy of peptide binding; assay type: cell-based, human; conditions: for intensity siCL vs siEGFR (in words): HT29, confocal; for binding/intensity in HT29 knockdown cells (siEGFR) / binding to control HT29 cells (siCL): confocal; for binding/intensity in HT29 knockdown cells (siEGFR): EGFR-targeting siRNA; for binding to control HT29 cells (siCL): nontargeting siRNA
Summary of the method: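 HT29 cells, with penicillin–streptomycin omitted, transfected using DharmaFECT with EGFR-targeting or nontargeting pool siRNA. Cells incubated with Cy5.5-labeled test and control peptides, then fixed in 4% PFA or methanol. Stained with mouse anti-EGFR (1:1000) overnight at 4 °C, then AF488 goat anti-mouse (1:500) 1 h at RT. Mounted with DAPI; confocal imaging with 63× oil objective.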

HT29 cells [2] = test: confocal fluorescence microscopy of peptide binding, HT29; assay type: cell-based, human; conditions: 5 μM peptide, 3 min at RT; HT29 high EGFR expression
Summary of the method: as §1

[3] = fluorescence spectra of Cy5.5-labeled peptides; assay type: physicochemical; conditions: 10 μM in PBS, λex=671 nm
[4] = tested on: spontaneous colonic adenomas in CPC;Apc mice; test: in vivo near-infrared fluorescence endoscopy of colon in CPC; design: species or system mouse; conditions: for T/B ratio (log2), flat lesions / T/B ratio (log2), polyps: mean±s.d., n=15; for target-to-background ratio, flat lesions / target-to-background ratio, polyps: 1.5 ml, 5 min incubation; for target-to-background ratio, flat lesions: flat lesions n=15, 5 mice; for target-to-background ratio, polyps: polyps n=15, 5 mice
Summary of the method: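 CPC;Apc mice (Cdx2-Cre, floxed Apc allele), n=5, aged 7–10 months, under 2–4% isoflurane in oxygen by nose cone. Colon rinsed with water under white light. Cy5.5-labeled peptides (100 μM) delivered topically through the endoscope channel and left 5 min, then unbound peptide rinsed off. Imaging with small-animal NIR fluorescence endoscope; lesions excised for H&E. T/B ratios log-transformed; fold-change taken as anti-log of difference.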

SW480 cells = test: confocal fluorescence microscopy of peptide binding, SW480; assay type: cell-based, human; conditions: 5 μM peptide, 3 min at RT; SW480 medium EGFR expression
Summary of the method: as §1

[5] = tested on: EGFR phosphorylation, Akt and Erk1/2 phosphorylation in HT29 cells; test: effect of peptide on cell signaling, western blot; assay type: cell-based, human; conditions: 5 and 100 μM, 10, 20 and 120 min
Summary of the method: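 HT29 cells held in serum-free medium for 16 h, then exposed to Cy5.5-labeled peptide at 5 or 100 μM for 10, 20 or 120 min. EGF at 100 ng/ml for the same times served as reference. Cells lysed in RIPA with protease inhibitors, followed by SDS gel electrophoresis, PVDF transfer and chemiluminescent immunoblotting. Probes: EGFR, phospho-EGFR, AKT, phospho-AKT (S473), ERK1/2, phospho-ERK1/2 and tubulin.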

human colonic dysplasia = test: binding of peptide and antibody to human colonic specimens, confocal microscopy
Summary of the method: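 Human colonic biopsies from routine colonoscopy, frozen in OCT, cut at 10 μm. Sections incubated with 5 μM Cy5.5-labeled peptide in PBS for 10 min at RT, then rabbit anti-EGFR (1:1000) overnight at 4 °C and AF488 goat anti-rabbit (1:500) 1 h at RT. Sections fixed in 4% PFA and mounted with DAPI; confocal imaging at 20×. Mean intensity taken from three 30×30 μm² boxes within surface epithelium per specimen. Histology reviewed by GI pathologist.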

[6] = tested on: dysplastic crypts in polyps; test: binding to dysplastic crypts in mouse polyp specimens, immunofluorescence; conditions: optimal cutting temperature-embedded mouse specimens
Summary of the method: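 Mouse polypoid dysplasia frozen in OCT and cut at 10 μm. Sections stained with goat anti-mouse anti-EGFR (1:1000) plus AF488-labeled secondary antibody, washed in PBS, fixed in 4% PFA for 10 min and mounted with DAPI. Confocal microscopy used; adjacent sections stained with H&E.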

HT29 cells [7] = test: apparent association time constant, flow cytometry; assay type: binding, human; conditions: from k, 5 μM QRH*-Cy5.5, 4 °C
Summary of the method: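 HT29 cells detached with PBS-based dissociation buffer; ~10^5 cells incubated with 5 μM Cy5.5-labeled test peptide at 4 °C for intervals from 0 to 20 min. Cells washed in cold PBS, fixed in 4% PFA and analysed by flow cytometry. Median fluorescence taken as a ratio to cells without peptide at each time point. Rate constant k fitted to y(t)=Imax[1−exp(−kt)]. Six independent experiments.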

[8] = tested on: human dysplastic colorectal polyps; conditions: FITC-labeled, confocal endomicroscopy; cited from earlier work
[9] = target: Epidermal growth factor receptor (EGFR) (human (endogenous in HT29, SW480, SW620), UniProt P00533 25-1210); test: immunostaining of cells or tissue
[10] = NIR endoscopy, topical 100 μM, 5 min
[11] = anti-log of difference in log-transformed data

| Molecule | intensity siCL vs siEGFR (in words) [1] | binding/intensity in HT29 knockdown cells (siEGFR) [1] | binding to control HT29 cells (siCL) [1] | peak emission [3] | fluorescence signal from flat lesions [4, 10] | fluorescence signal from polyp [4, 10] | T/B ratio (log2), flat lesions ([4]; topical 100 μM) | T/B ratio (log2), polyps ([4]; topical 100 μM) | EGFR phosphorylation / downstream signaling [5] | target-to-background ratio, flat lesions ([4]; topical 100 μM) | target-to-background ratio, polyps ([4]; topical 100 μM) | also measured |
| --- | --- | --- | --- | --- | --- | --- | --- | --- | --- | --- | --- | --- |
| PEHKRRQ [PEH*-Cy5.5] | nonsignificant decrease | minimal binding | minimal binding | 710 nm | Minimal signal | Minimal signal | 0.36±0.47 log2 | 0.62±0.77 log2 |  |  |  | binding to cell surface (SW620) (SW620 cells): Minimal binding; binding to cell surface (HT29) (HT29 cells [2]): Minimal binding; binding to cell surface (SW480) (SW480 cells): Minimal binding |
| QRHKPRE |  |  |  |  |  |  |  |  | No downstream signaling was observed; also recorded: lack of cytoplasmic signaling | 2.7±0.7 | 4.0±1.7 | mean fluorescence intensity, dysplasia compared with normal (human colonic dysplasia; 5 μM, 10 min at RT, dysplasia n=29, normal n=15): 19.4 fold |
| QRHKPRE [QRH*-Cy5.5] | significantly higher intensities for siCL-transfected HT29 cells | Reduced fluorescence intensity | bind strongly to the surface; also recorded: strong binding | 710 nm | Several flat lesions are seen on fluorescence; also recorded: presence of flat lesions | increased intensity from the polyp in a heterogeneous pattern | 1.39±0.34 log2 | 1.90±0.60 log2 | no evidence of either EGFR phosphorylation or downstream phosphorylation of Akt and Erk1/2 | 2.7±0.7 | 4.0±1.7 | area under ROC curve (AUC) (human colonic dysplasia; dysplasia vs normal, n=29 and 15): 0.94; binding to dysplastic crypts in polyps [6]: increased fluorescence intensity; signal from normal colonic mucosa [4, 10]: minimal background; mean fold difference of T/B ratio QRH*-Cy5.5 vs PEH*-Cy5.5, flat lesions [4, 11]: 2.05; mean fold difference of T/B ratio QRH*-Cy5.5 vs PEH*-Cy5.5, polyps [4, 11]: 2.43; difference in results between QRH*-Cy5.5 and PEH*-Cy5.5 (target-to-background) ([4]; topical 100 μM, 5 min): significant; time scale for binding (HT29 cells [7]): 2.46 min |
| VRPMPLQ |  |  |  |  |  |  |  |  |  |  |  | detection of dysplastic colorectal polyps [8]: used to detect human dysplastic colorectal polyps in vivo with confocal endomicroscopy |
| B1 |  |  |  |  |  |  |  |  |  |  |  | fold change of fluorescence intensity, siCL- vs. siEGFR-transfected cells [9]: 3.2 fold |
